Assay type in all cases: functional
Assay [1] deals with Escherichia coli. Kind of assay: Tested for in vitro antibacterial activity against Escherichia coli W9523. In outline: (§1)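 Agar dilution per NCCLS. Twofold serial dilutions (128–0.002 μg/mL) were made in Mueller Hinton medium. Plates were inoculated with about 10^4 organisms and incubated at 37 °C for 18 h. MIC was the lowest concentration giving no visible growth.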
Assay [2] is described as follows: In vitro antibacterial activity against Gram (-) bacteria. In short, it runs like this: (§2)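 Value is the geometric mean of MICs over a panel: 14 Gram (–) or 13 Gram (+) strains. MICs came from NCCLS agar dilution in Mueller Hinton medium (10% horse blood added for S. pneumoniae), with twofold dilutions from 128 to 0.002 μg/mL. Inoculum was about 10^4 organisms, at 37 °C for 18 h; endpoint was no visible growth.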

Assay [3] concerns Staphylococcus aureus. Kind of assay: Tested for in vitro antibacterial activity against methicillin resistant Staphylococcus aureus W9501. In outline:
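Agar dilution per NCCLS standard method in Mueller Hinton medium; two-fold serial dilutions of test compound from 128 to 0.002 μg/mL. Plates inoculated with about 10^4 organisms, incubated 37 °C for 18 h. MIC read as lowest concentration giving no visible growth on the plate.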

In assay [4] the test system is Pseudomonas aeruginosa. In words: Tested for in vitro antibacterial activity against Pseudomonas aeruginosa W348. In short, it runs like this: as §1
Assay [5] concerns Streptococcus pneumoniae. Kind of assay: Tested for in vitro antibacterial activity against Streptococcus pneumoniae W1466. In outline:
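Agar dilution per NCCLS in Mueller Hinton medium supplemented with 10% horse blood. Twofold dilutions spanned 128–0.002 μg/mL. Inoculum was about 10^4 organisms, incubated at 37 °C for 18 h. MIC was the lowest concentration with no visible growth.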

Assay [6] in a line: Tested for in vitro antibacterial activity against Gram (+) bacteria. In outline: as §2

Converted amounts (≈) assume the structure as drawn.

By MIC is commonly meant the lowest concentration that inhibits growth of the organism. Low readings indicate a more susceptible organism, high ones a less susceptible organism. For `NC1CN(c2c(F)cc3c(=O)c(C(=O)O)cn(-c4ccc(F)cc4F)c3c2Cl)C1`, the MIC in assay [1] came out at 32 µg/mL (≈ 75.5 µM); in assay [3], 8 µg/mL (≈ 18.9 µM); in assay [4], 16 µg/mL (≈ 37.8 µM); in assay [5] it was 0.03 µg/mL (≈ 0.0708 µM). The GM-MIC in assay [2] came to 0.06 µg/mL; in assay [6], 0.13 µg/mL.

`Nc1c(F)ccc(-n2cc(C(=O)O)c(=O)c3cc(F)c(N4CC[C@H](N)C4)nc32)c1F`: the GM-MIC in assay [2] was found to be 0.32 µg/mL; in assay [6], 1.61 µg/mL.

For the compound `Nc1cc(-n2cc(C(=O)O)c(=O)c3cc(F)c(N4CC[C@H](N)C4)nc32)ccc1F`, the GM-MIC stood at 0.14 µg/mL in assay [2] and 0.45 µg/mL in assay [6].

On to `CN(C)C1CN(c2c(F)cc3c(=O)c(C(=O)O)cn(-c4cc(N)c(F)cc4F)c3c2Cl)C1`, for which the GM-MIC in assay [2] amounted to 0.22 µg/mL; in assay [6], 0.12 µg/mL.

On to `Nc1cc(-n2cc(C(=O)O)c(=O)c3cc(F)c(N4CC[C@H](N)C4)nc32)c(F)cc1F`, for which the values for the GM-MIC in assay [2] and in assay [6] were 0.1 µg/mL and 0.26 µg/mL, respectively.

For `Cc1c(N2CC(N)C2)c(F)cc2c(=O)c(C(=O)O)cn(-c3cc(N)c(F)cc3F)c12`, the results for the GM-MIC in assay [2] and in assay [6] were 0.03 µg/mL and 0.09 µg/mL, respectively.

In the case of `Nc1cc(-n2cc(C(=O)O)c(=O)c3cc(F)c(N4CC(N)C4)cc32)c(F)cc1F`, the results for the GM-MIC in assay [2] and in assay [6] were 0.12 µg/mL and 0.49 µg/mL, respectively.

As for `CNC1CN(c2c(F)cc3c(=O)c(C(=O)O)cn(-c4cc(N)c(F)cc4F)c3c2Cl)C1`, the GM-MIC in assay [2] amounted to 0.04 µg/mL; in assay [6], 0.08 µg/mL.

As to `Nc1cc(-n2cc(C(=O)O)c(=O)c3cc(F)c(N4CC(N)C4)c(F)c32)c(F)cc1F`, the GM-MIC in assay [2] is 0.08 µg/mL; in assay [6], 0.42 µg/mL.

Consider `Nc1cc(-n2cc(C(=O)O)c(=O)c3cc(F)c(N4CC[C@H](N)C4)c(F)c32)c(F)cc1F`, for which the GM-MIC in assay [2] came to 0.22 µg/mL; in assay [6] it was 0.34 µg/mL.

For the compound `Nc1cc(-n2cc(C(=O)O)c(=O)c3cc(F)c(N4CC[C@H](N)C4)nc32)c(F)c(F)c1F`, the GM-MIC is 1.81 µg/mL in assay [2] and 3.22 µg/mL in assay [6].

For `Nc1cc(-n2cc(C(=O)O)c(=O)c3cc(F)c(N4CC[C@H](N)C4)cc32)c(F)cc1F`, the GM-MIC in assay [2] came to 0.14 µg/mL; in assay [6], 0.22 µg/mL.

For the compound `Nc1cc(-n2cc(C(=O)O)c(=O)c3cc(F)c(N4CCNCC4)c(Cl)c32)c(F)cc1F`, the GM-MIC in assay [2] is 0.52 µg/mL; in assay [6] it was 1.61 µg/mL.

On to `Nc1ccc(F)c(-n2cc(C(=O)O)c(=O)c3cc(F)c(N4CC[C@H](N)C4)nc32)c1`, for which the GM-MIC in assay [2] stood at 0.86 µg/mL; in assay [6], 1.99 µg/mL.

Turning to `CC1(N)CN(c2c(F)cc3c(=O)c(C(=O)O)cn(-c4cc(N)c(F)cc4F)c3c2Cl)C1`, the GM-MIC in assay [2] came to 0.06 µg/mL; in assay [6] it was 0.1 µg/mL.

On to `Nc1cc(-n2cc(C(=O)O)c(=O)c3cc(F)c(N4CCNCC4)cc32)c(F)cc1F`, for which the GM-MIC in assay [2] was 0.15 µg/mL; in assay [6], 1.05 µg/mL.

For `Nc1cc(-n2cc(C(=O)O)c(=O)c3cc(F)c(N4CC(N)C4)nc32)c(F)cc1F`, the GM-MIC in assay [2] was 0.15 µg/mL; in assay [6] it was 0.65 µg/mL.

Take `CCNC1CN(c2c(F)cc3c(=O)c(C(=O)O)cn(-c4cc(N)c(F)cc4F)c3c2Cl)C1`: the GM-MIC in assay [2] is 0.08 µg/mL; in assay [6], 0.12 µg/mL.

In the case of `Nc1cc(-n2cc(C(=O)O)c(=O)c3cc(F)c(N4CC(N)C4)c(Cl)c32)c(F)cc1F`, the MIC in assay [1] was 1 µg/mL (≈ 2.28 µM); in assay [3], 1 µg/mL (≈ 2.28 µM); in assay [4] it was 1 µg/mL (≈ 2.28 µM); in assay [5] it was 0.008 µg/mL (≈ 0.0182 µM). Further, the GM-MIC in assay [2] worked out at 0.03 µg/mL; in assay [6], 0.07 µg/mL.

As to `Nc1cc(-n2cc(C(=O)O)c(=O)c3cc(F)c(N4CC(N)C4)c(Br)c32)c(F)cc1F`, the GM-MIC worked out at 0.04 µg/mL in assay [2] and 0.07 µg/mL in assay [6].

Take `Nc1cc(-n2cc(C(=O)O)c(=O)c3cc(F)c(N4CCNCC4)nc32)c(F)cc1F`: the GM-MIC in assay [2] is 1.72 µg/mL; in assay [6], 5.81 µg/mL.

For the compound `Nc1cc(-n2cc(C(=O)O)c(=O)c3cc(F)c(N4CCNCC4)c(F)c32)c(F)cc1F`, the values for the GM-MIC in assay [2] and in assay [6] were 0.39 µg/mL and 2.6 µg/mL, respectively.

Regarding `Nc1cc(-n2cc(C(=O)O)c(=O)c3cc(F)c(N4CC[C@H](N)C4)c(Cl)c32)c(F)cc1F`, the values for the GM-MIC in assay [2] and in assay [6] were 1.21 µg/mL and 1.16 µg/mL, respectively.

As for `O=C(O)c1cn(C2CC2)c2cc(N3CCNCC3)c(F)cc2c1=O` [CIPROFLOXACIN], the MIC is 128 µg/mL (≈ 386 µM) in assay [1], 128 µg/mL (≈ 386 µM) in assay [3] and 1 µg/mL (≈ 3.02 µM) in assay [5]. The GM-MIC in assay [2] was 0.04 µg/mL; in assay [6], 0.99 µg/mL.

Take `NC1CCN(c2nc3c(cc2F)c(=O)c(C(=O)O)cn3-c2ccc(F)cc2F)C1` (configuration not stated) [TOSUFLOXACIN]: the GM-MIC in assay [2] is 0.12 µg/mL; in assay [6], 0.44 µg/mL.

As to `N[C@@H]1[C@H]2CN(c3nc4c(cc3F)c(=O)c(C(=O)O)cn4-c3ccc(F)cc3F)C[C@@H]12` [TROVAFLOXACIN], the MIC in assay [1] was above 128 µg/mL; in assay [3], 128 µg/mL (≈ 307 µM); in assay [4], 16 µg/mL (≈ 38.4 µM); in assay [5], 0.25 µg/mL (≈ 0.6 µM). For the same compound, the GM-MIC in assay [2] came out at 0.3 µg/mL; in assay [6] it was 0.29 µg/mL.

These data come from ChEMBL document CHEMBL1136788, “A novel antibacterial 8-chloroquinolone with a distorted orientation of the N1-(5-amino-2,4-difluorophenyl) group” (2003).
